Screens (PubChem)
The full list was thinned out, with hits kept by preference.
IDH1 R132H inh: IDH1 R132H (human) inhibition. IDH1 R132H reductase, diaphorase/resazurin fluorescence, 60 min. inhibition, % at 10 µM. 70,000 tested, 0.18% active. AID 624101; in the data active means inhibition above about 34%; inconclusive means no clear call, values can overlap the other calls; inactive means below about 11%;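 further: 0% = DMSO and 100% = no enzyme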
Target sequence (O75874 whole entry R132H): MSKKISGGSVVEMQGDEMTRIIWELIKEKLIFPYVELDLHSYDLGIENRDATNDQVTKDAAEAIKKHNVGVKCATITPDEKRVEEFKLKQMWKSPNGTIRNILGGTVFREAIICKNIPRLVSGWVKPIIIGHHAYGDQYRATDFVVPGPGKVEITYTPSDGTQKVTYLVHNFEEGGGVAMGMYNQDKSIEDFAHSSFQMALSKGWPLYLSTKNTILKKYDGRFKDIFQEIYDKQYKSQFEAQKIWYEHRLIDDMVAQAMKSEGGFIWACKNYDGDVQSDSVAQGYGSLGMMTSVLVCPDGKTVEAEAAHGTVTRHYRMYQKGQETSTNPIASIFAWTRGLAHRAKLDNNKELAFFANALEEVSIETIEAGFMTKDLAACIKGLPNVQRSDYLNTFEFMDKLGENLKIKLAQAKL
T cruzi growth-1: T. cruzi proliferation inhibition; T. cruzi beta-gal in NIH3T3, GalScreen luminescence, 90 h; inhibition, % at 8.34 µM; 77,000 tested, 5.9% active; AID 624255;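 active means mean inhibition above about 93%, with at least 55% of replicates each passing it, limit read from the data, passing the limit was not always enough; inconclusive means only one of those two conditions holds; inactive means neither condition holds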
GASC1 inh: KDM4C (human) demethylase inhibition. 96,000 tested, 0.15% active. GST-KDM4C 2-372, H3K9me3 peptide, LANCE TR-FRET. Q9H3R0. inhibition, % at 12.5 µM;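 active means mean replicate inhibition above about 25%, with at least 55% of replicates also reaching it, limit read from the data, passing the limit was not always enough; inconclusive means only one of those two conditions met; inactive means neither condition met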
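reagent = H3K9me3 peptide substrate, Fe(II), 2-oxoglutarate | system = GST-tagged GASC-1 (JMJD2C) catalytic fragment, aa 2-372 | amount = enzyme final amount 10 nM | read-out = Fall in 671/618 emission ratio as inhibition | medium = HEPES buffer, pH 7.5, plus ascorbate | schedule = 30 min reaction, 60 min detection, RT | measured by = LANCE TR-FRET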
T cruzi growth-2: inhibitors of T. cruzi proliferation; shares compounds with T cruzi growth-1; T. cruzi beta-gal in NIH3T3, GalScreen luminescence, 90 h; inhibition, % at 8.35 µM; 5,600 tested, 72% active;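 active means mean replicate inhibition above about 95% and at least 55% of replicates individually reaching it, limit read from the data; inconclusive means only one of the two criteria is met; inactive means neither criterion is met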
T cruzi growth-3: inhibitors of T. cruzi proliferation | shares compounds with T cruzi growth-1 | inhibition, % at 2.09 µM | T. cruzi beta-gal in NIH3T3, GalScreen luminescence, 90 h | 5,600 tested, 21% active;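 active means mean inhibition above about 95%, with at least 55% of replicates also reaching it, limit read from the data; inconclusive means meets just one of the two conditions; inactive means meets neither condition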;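 further: plate controls were neutral control median for no effect and positive control median for full effect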
NIH3T3 tox: cytotoxicity in mouse NIH/3T3 fibroblasts; cytotoxicity (signal decrease), % at 8.35 µM; NIH/3T3 viability, CellTiter-Glo ATP luminescence, 90 h; 5,600 tested, 14% active; shares compounds with T cruzi growth-1;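 active means mean signal decrease across replicates above about 35% based on untreated-well scatter, with enough replicates individually passing, limit read from the data; inconclusive means no rule stated though some were filed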;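 further: 0% = median of neutral control wells and 100% = median of positive control wells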
NIH3T3 tox 2: NIH/3T3 (mouse) viability loss. shares compounds with T cruzi growth-1. NIH/3T3 viability, CellTiter-Glo ATP luminescence, 90 h. inhibition, % at 24.9 µM. 5,600 tested, 56% active;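 active means mean loss of cell viability signal at or above a set limit, and enough replicates individually reaching it; inconclusive means meets only the mean limit or only the replicate share; inactive means meets neither condition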;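 further: 0% = median of neutral control wells and 100% = median of positive control wells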
Active calls of the source: *; u = inconclusive; x = not tested or not shown.

SMILES | IDH1 R132H inh | T cruzi growth-1 | GASC1 inh | T cruzi growth-2 | T cruzi growth-3 | NIH3T3 tox | NIH3T3 tox 2
C=C(C)[C@@H]1CC=C(/C=N/NC(=O)CCCCCCC(=O)Nc2ccccc2O)CC1 | 0 | x | x | x | x | x | x
COc1ccc(CNC(=O)c2cc3c(c(-c4cccc(-c5ccc(C#N)cc5)c4)n2)[C@@H](CCO)N([S@](=O)C(C)(C)C)C3)cc1 | 0 | 98* | -2 | 111* | 107* | 21 | 38*
CN(C)CC(=O)N1CCCCN2[C@H](C1)[C@H](c1ccc(-c3cccnc3)cc1)[C@@H]2CO | x | 108* | 0 | 97* | 2 | 2 | 0
CC(C)CC#Cc1ccc2c(c1)O[C@@H](CN(C)CC1CCCC1)[C@H](C)CN([C@@H](C)CO)S2(=O)=O | x | x | 1 | x | x | x | x
O=C(Nc1cccc(F)c1)N1CCCCN2[C@H](CO)[C@@H](c3ccc(C#Cc4cccnc4)cc3)[C@@H]2C1 | x | 105* | -2 | 109* | u | 15 | 81*
CC(=O)N(C)C[C@H]1Oc2cc(C#CC3CCCCC3)ccc2S(=O)(=O)N([C@@H](C)CO)C[C@@H]1C | x | u | -1 | 108* | 86 | -3 | 56*
O=C(N/N=C/C=C/c1ccccc1)c1ccccc1O | 0 | x | x | x | x | x | x
Cc1ccc(N(C(C)C(=O)Nc2cccc([N+](=O)[O-])c2)S(C)(=O)=O)cc1C (stereo not given) | 0 | x | x | x | x | x | x
O=C(C1CCCC1)N1CCCCN2[C@H](CO)[C@H](c3ccc(-c4cccc(F)c4)cc3)[C@H]2C1 | x | 118* | x | 108* | 75 | 8 | 102*
CN1CCN(Cc2nc(N)nc(Nc3ccccc3)n2)CC1 | 1 | x | x | x | x | x | x
C[C@@H]1CN([C@H](C)CO)C(=O)c2cc(C#Cc3ccccc3)cnc2O[C@@H]1CN(C)C(=O)c1ccccc1F | x | -97 | 0 | x | x | x | x
CC(Oc1ccc(F)cc1)C(=O)NCCN1CCOCC1 (stereo not given) | 0 | x | x | x | x | x | x
COc1ccc(S(=O)(=O)Nc2ccc3c(c2)CC(=O)N([C@H](C)CO)C[C@H](C)[C@@H](CN(C)Cc2ccc4c(c2)OCO4)O3)cc1 | 2 | u | 1 | 108* | 62 | -17 | -5
CC(C)[C@H](NC(=O)[C@H](C)N(C)C)C(=O)N1CC[C@@H]2Oc3ccc(cc3)/C=C\NC(=O)[C@H](Cc3ccccc3)NC(=O)C21 (stereo not given in full) | 0 | x | x | x | x | x | x
C[C@@H]1CN([C@@H](C)CO)C(=O)c2cc(NC(=O)CCC(F)(F)F)ccc2O[C@@H](C)CCCCO[C@H]1CN(C)Cc1ccc(Cl)c(Cl)c1 | 2 | 64 | 2 | x | x | x | x
C[C@H]1CN([C@@H](C)CO)S(=O)(=O)c2ccc(C#CC(C)(C)O)cc2O[C@@H]1CN(C)Cc1ccc(-c2ccccc2)cc1 | x | 118* | 0 | 98* | 112* | 120* | 104*
C[C@@H]1CN([C@H](C)CO)C(=O)c2cc(NC(=O)Cc3ccccc3)ccc2O[C@@H](C)CCCCO[C@@H]1CN(C)Cc1ccc2c(c1)OCO2 | x | 100* | 1 | 105* | 37 | 25 | 102*
Cc1c(NC(=O)COc2ccc(Br)cc2)cccc1-c1nc2cc(Cl)ccc2o1 | 0 | x | x | x | x | x | x
Cc1cccc(-c2ccc([C@@H]3[C@H]4CN(CCC(F)(F)F)CCCCN4[C@H]3CO)cc2)c1 | x | 99* | -2 | 103* | 85 | 41* | 105*
Cc1ccc(/C=N/NC(=O)CCCCCCC(=O)NO)o1 | 1 | x | x | x | x | x | x
